The results in this text go back to ChEMBL document CHEMBL4433205, “Dual Pharmacophores Explored via Structure-Activity Relationship (SAR) Matrix: Insights into Potent, Bifunctional Opioid Ligand Design” (J Med Chem, 2019).

For data set [1], the species on record is Rattus norvegicus. Kind of data set: Selectivity ratio of Ki for rat delta opioid receptor expressed in rat C6 cell membranes to Ki for rat mu opioid receptor expressed in rat C6 cell membranes. Format: cell-based. An outline of the steps:
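Competition binding against 0.2 nM [3H]-diprenorphine, using C6 membranes expressing rat MOR or rat DOR (20 μg protein/tube). Run in 50 mM Tris-HCl pH 7.4, 1 h at room temperature with shaking, then filtration and scintillation counting. Nonspecific binding with 10 μM naloxone.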

For data set [2], the target named is Delta-type opioid receptor (Rattus norvegicus) (UniProt P33533). Kind of data set: Agonist activity at rat delta opioid receptor expressed in rat C6 cell membranes assessed as stimulation of [35S]GTPgammaS binding incubated for 1 hr relative to DPDPE. It is filed as functional. (GTPγS is a poorly hydrolysed GTP analogue; its binding reports G protein activation.)

For data set [3], the target named is T1, Delta-type opioid receptor (Rattus norvegicus, UniProt P33533). Briefly: Displacement of [3H]diprenorphine from rat delta opioid receptor expressed in rat C6 cell membranes measured after 1 hr by liquid scintillation counting method. Background: Loss of bound radioactivity is the signal in a displacement assay; it reports binding, not function.
Data set [4] concerns Mus musculus. Kind of data set: Antinociceptive activity in C57BL/6 mouse assessed as increase in latency to tail withdrawal up to 10 mg/kg, ip administered at 30 mins interval measured during compound dosing by warm water tail withdrawal assay relative to control. It is filed as functional. Summed up: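 Male C57BL/6 mice, 20–30 g, 8–16 weeks. Saline ip, baseline latency 30 min later; then cumulative ip doses 1, 3.2, 10 mg/kg in 5% DMSO/saline at 30 min intervals, latency read 30 min after each. Tail tip (2–3 cm) in 50°C water, 20 s cutoff; expressed as % MPE (MPE = 20 s).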

The target in data set [5] is T2, Kappa-type opioid receptor (Homo sapiens, UniProt P41145). Kind of data set: Agonist activity at human kappa opioid receptor expressed in CHO cell membranes assessed as stimulation of [35S]GTPgammaS binding measured after 1 hr. Format: functional. To be noted: read-out: EC50.
For data set [6], the target named is T2, Kappa-type opioid receptor. Kind of data set: Agonist activity at human kappa opioid receptor expressed in CHO cell membranes assessed as stimulation of [35S]GTPgammaS binding to G protein incubated for 1 hr relative to U69,593. It is filed as functional.
For data set [7], the target named is T3, Mu-type opioid receptor (Rattus norvegicus, UniProt P33535). Briefly: Displacement of [3H]diprenorphine from rat mu opioid receptor expressed in rat C6 cell membranes measured after 1 hr by liquid scintillation counting method. An outline of the steps: (§1)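 Competition with 0.2 nM [3H]-diprenorphine on membranes (20 μg protein/tube) from stably transfected cells in 50 mM Tris-HCl pH 7.4, 1 h at room temperature with shaking; GF/C filtration, three washes, scintillation counting. Nonspecific binding defined with 10 μM naloxone.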

Data set [8] has as its target Mu-type opioid receptor (Rattus norvegicus) (UniProt P33535). Briefly: Agonist activity at rat mu opioid receptor expressed in rat C6 glioma cell membranes assessed as stimulation of [35S]GTPgammaS binding measured after 1 hr relative to DAMGO. Format: functional.
Data set [9] has as its system Mus musculus. Kind of data set: Antinociceptive activity in C57BL/6 mouse assessed as increase in latency to tail withdrawal by measuring time of action at 10 mg/kg, ip administered as bolus dose by warm water tail withdrawal assay. It is filed as functional. Summed up:
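Male C57BL/6 mice; saline ip, baseline 30 min later, then single 10 mg/kg ip bolus in 5% DMSO/saline. Tail withdrawal in 50°C water (20 s cutoff) at 5, 15, 30 min and every 30 min until return to baseline; duration = time from dosing to baseline return, done only for fully active compounds.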

The target in data set [10] is Delta-type opioid receptor (Rattus norvegicus) (UniProt P33533). Briefly: Agonist activity at rat delta opioid receptor expressed in C6 cell membranes assessed as stimulation of [35S]GTPgammaS binding at 1 uM incubated for 1 hr relative to SNC80. Format: functional. An outline of the steps:
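Rat DOR in C6 glioma membranes, [35S]-GTPγS binding (0.1 nM, 30 μM GDP, 1 h, 25°C). SNC80 concentration–response run alone and with 1 μM test compound present; stimulation expressed relative to SNC80. Ke = compound concentration/(EC50 shift − 1). Mean of ≥3 assays in duplicate.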

Data set [11] deals with T2, Kappa-type opioid receptor. Kind of data set: Displacement of [3H]diprenorphine from human kappa opioid receptor expressed in CHO cell membranes measured after 1 hr by liquid scintillation counting method. Summed up:
as §1

Data set [12] concerns the target Delta-type opioid receptor (Rattus norvegicus) (UniProt P33533). Briefly: Antagonist activity at rat delta opioid receptor expressed in rat C6 cell membranes assessed as inhibition of SNC80-induced [35S] GTPgammaS binding measured after 1 hr. It is filed as functional. Summed up:
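Membranes from rat C6 glioma cells stably expressing rat DOR; [35S]-GTPγS (0.1 nM) binding stimulated by SNC80 concentration–response, alone or with test compound at 1 μM, 1 h at 25°C in 50 mM Tris-HCl, 100 mM NaCl, 5 mM MgCl2, pH 7.4, with 30 μM GDP; filtration and scintillation counting.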

Data set [13] concerns the target T1, Delta-type opioid receptor. Briefly: Agonist activity at rat delta opioid receptor expressed in rat C6 cell membranes assessed as stimulation of [35S]GTPgammaS binding measured after 1 hr. Format: functional. To be noted: c6.
The nature of data set [14]: Lipophilicity, log P of the compound. It is filed as physicochemical. The following applies: octanol/water.
Data set [15] has as its target T3, Mu-type opioid receptor. Briefly: (§2) Agonist activity at rat mu opioid receptor expressed in rat C6 cell membranes assessed as stimulation of [35S]GTPgammaS binding measured after 1 hr. Format: functional. Summed up:
(§3)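 Membranes (10–20 μg protein/tube) from stably transfected cells incubated 1 h at 25°C in 50 mM Tris-HCl, 100 mM NaCl, 5 mM MgCl2, pH 7.4, with 0.1 nM [35S]-GTPγS, 30 μM GDP and varying test concentrations; filtration, scintillation counting.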

Data set [16] addresses Mu-type opioid receptor (Rattus norvegicus) (UniProt P33535). Described as §2. It is filed as functional. An outline of the steps:
as §3

Activity calls are given as the source filed them.

T1 sequence (P33533 whole entry): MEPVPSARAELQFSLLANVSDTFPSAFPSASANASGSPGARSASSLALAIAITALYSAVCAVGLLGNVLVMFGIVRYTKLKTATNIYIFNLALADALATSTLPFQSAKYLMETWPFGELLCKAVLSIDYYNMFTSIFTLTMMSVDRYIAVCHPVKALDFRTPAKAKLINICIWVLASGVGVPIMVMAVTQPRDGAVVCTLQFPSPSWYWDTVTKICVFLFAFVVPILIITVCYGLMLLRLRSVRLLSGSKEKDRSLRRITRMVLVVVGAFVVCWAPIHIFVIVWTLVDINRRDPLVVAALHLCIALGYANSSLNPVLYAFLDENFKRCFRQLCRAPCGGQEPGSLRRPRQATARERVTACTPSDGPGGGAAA
Sequence of Delta-type opioid receptor (Rattus norvegicus) (P33533 whole entry): as above
T2 sequence (P41145 whole entry): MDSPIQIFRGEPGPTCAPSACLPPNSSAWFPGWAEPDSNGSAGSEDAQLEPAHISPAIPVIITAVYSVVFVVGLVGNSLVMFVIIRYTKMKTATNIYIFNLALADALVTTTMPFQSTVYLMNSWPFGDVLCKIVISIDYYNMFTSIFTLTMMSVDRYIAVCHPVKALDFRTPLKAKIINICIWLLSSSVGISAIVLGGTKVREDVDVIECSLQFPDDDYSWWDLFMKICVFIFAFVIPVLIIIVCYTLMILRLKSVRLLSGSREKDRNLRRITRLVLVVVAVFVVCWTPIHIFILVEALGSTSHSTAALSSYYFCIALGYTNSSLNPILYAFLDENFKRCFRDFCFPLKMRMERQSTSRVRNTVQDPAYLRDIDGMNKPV
T3 sequence (P33535 whole entry): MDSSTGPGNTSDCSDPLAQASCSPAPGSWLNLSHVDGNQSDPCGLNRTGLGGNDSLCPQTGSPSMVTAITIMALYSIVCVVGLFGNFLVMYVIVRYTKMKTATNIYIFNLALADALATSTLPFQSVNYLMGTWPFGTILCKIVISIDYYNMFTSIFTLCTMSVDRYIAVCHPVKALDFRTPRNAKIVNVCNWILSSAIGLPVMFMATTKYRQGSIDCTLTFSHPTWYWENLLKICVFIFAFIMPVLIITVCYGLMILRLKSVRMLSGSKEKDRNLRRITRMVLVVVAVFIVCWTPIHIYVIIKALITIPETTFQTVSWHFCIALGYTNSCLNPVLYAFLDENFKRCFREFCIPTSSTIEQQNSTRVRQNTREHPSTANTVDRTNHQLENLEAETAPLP
Sequence of Mu-type opioid receptor (Rattus norvegicus) (P33535 whole entry): as above

In general, Ki refers to the dissociation constant of the complex between target and ligand, obtained from inhibition or displacement. A lower Ki goes with tighter binding. A word on the EC50: it is the concentration giving half of the maximal effect. For orientation: logP means the decadic logarithm of the partition coefficient of the neutral form, usually between octanol and water. As for `Cc1cc(O)cc(C)c1C[C@H](N)C(=O)N[C@@H]1CCN(S(C)(=O)=O)c2ccc(CN3CCc4ccccc4C3)cc21.O=C(O)C(F)(F)F`, the Ratio Ki in [1] came out at 9. Further, in data set [2], the Efficacy entry was “inactive”. Besides, the inhibition constant (Ki) amounted to 0.98 nM in data set [3], 0.11 nM in [7] and 1.1 nM in data set [11]. Also, the MPE in data set [4] is listed as 100%. The results for the EC50 in data set [5], in data set [13] and in [15] were 45 nM, “Not Active” and 0.12 nM, respectively. The values for the Efficacy in data set [6] and in data set [8] were 51% and 114%, respectively. Besides, the Time in data set [9] is reported as 90 min. Besides, in data set [10], the Activity came to 100%. For the same compound, the Ke in data set [12] was 0.85 nM. For the same compound, the logP in data set [14] amounted to 3.1.
Consider `Cc1cc(O)cc(C)c1C[C@H](N)C(=O)N[C@@H]1CCN(C(=O)c2ccccc2)c2ccc(Cc3ccc4c(c3)OCCO4)cc21.O=C(O)C(F)(F)F`, for which the Ratio Ki in data set [1] was determined as 0.2. Also, the Efficacy entry in data set [2] and in [8] was “inactive” in each case. Further, the inhibitory constant (Ki) is 0.22 nM in [3], 1.5 nM in [7] and 240 nM in [11]. In data set [4], the MPE entry is “inactive”. The EC50 in [5] was greater than 500 nM; in [13] it was “Not Active”. Besides, in data set [6], the Efficacy stood at 60%. Further, the lipophilicity (logP) in [14] turned out to be 4.4. In addition, in data set [16], the result was inactive.
